Measurements published in the M2OR odorant receptor database.
Changes are numbered by the printed parent chain.

Columns and labels:
Details in all cases: stereoisomer not certain
OR2M7 (Homo sapiens) = molecular target: T1, OR2M7 (Homo sapiens) (UniProt Q8NG81)
T1 sequence (whole entry): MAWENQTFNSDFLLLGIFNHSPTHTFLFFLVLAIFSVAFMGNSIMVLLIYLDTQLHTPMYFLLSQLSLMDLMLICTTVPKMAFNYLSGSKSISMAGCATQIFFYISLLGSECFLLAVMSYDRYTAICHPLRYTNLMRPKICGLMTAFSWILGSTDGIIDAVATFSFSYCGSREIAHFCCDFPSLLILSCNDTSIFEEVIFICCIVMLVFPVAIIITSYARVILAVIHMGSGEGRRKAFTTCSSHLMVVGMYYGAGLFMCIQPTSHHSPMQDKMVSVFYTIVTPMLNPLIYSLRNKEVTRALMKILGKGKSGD
In short: (§1)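 Transient luciferase assays in mammalian cell lines were common, though methods varied by source. The values come from published papers and their supplementary material, with extra details from the original authors when needed. Responsive refers to a measured signal the original authors judged statistically different from baseline, and non-responsive (inactive) to the remainder.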

OR2S2 (Homo sapiens) = molecular target: T2, OR2S2 (Homo sapiens) (UniProt Q9NQN1)
T2 sequence (whole entry): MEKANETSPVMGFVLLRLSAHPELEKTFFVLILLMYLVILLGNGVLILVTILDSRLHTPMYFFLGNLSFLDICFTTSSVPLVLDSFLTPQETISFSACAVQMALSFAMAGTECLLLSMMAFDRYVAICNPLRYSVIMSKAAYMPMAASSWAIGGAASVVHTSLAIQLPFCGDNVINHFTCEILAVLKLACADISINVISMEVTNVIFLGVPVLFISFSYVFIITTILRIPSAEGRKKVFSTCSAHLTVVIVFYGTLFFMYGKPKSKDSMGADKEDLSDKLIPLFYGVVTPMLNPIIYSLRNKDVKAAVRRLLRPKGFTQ
In short: as §1

OR2T1 (Homo sapiens) = molecular target: T3, OR2T1 (Homo sapiens) (UniProt O43869)
T3 sequence (whole entry): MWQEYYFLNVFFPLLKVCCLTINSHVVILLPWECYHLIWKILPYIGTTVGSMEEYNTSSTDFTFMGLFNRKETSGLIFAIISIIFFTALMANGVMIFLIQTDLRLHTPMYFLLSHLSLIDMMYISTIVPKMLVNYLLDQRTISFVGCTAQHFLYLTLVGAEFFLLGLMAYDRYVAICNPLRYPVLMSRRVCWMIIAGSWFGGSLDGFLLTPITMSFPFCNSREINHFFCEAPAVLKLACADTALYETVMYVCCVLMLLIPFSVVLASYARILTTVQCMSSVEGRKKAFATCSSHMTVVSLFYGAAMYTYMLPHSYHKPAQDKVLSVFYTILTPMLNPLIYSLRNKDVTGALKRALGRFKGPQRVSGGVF
In short: as §1

OR2T10 (Homo sapiens) = molecular target: T4, OR2T10 (Homo sapiens) (UniProt Q8NGZ9)
T4 sequence (whole entry): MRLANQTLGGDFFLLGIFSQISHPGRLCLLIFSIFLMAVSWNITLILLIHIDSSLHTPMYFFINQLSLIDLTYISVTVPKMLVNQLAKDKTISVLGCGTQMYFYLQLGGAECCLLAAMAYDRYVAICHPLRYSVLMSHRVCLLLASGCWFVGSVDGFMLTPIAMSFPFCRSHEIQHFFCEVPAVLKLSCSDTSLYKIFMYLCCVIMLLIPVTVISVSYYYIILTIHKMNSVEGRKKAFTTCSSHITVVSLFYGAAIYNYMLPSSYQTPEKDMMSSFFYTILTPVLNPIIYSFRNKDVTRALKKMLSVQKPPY
In short: as §1

OR2T11 (Homo sapiens) = molecular target: T5, OR2T11 (Homo sapiens) (UniProt Q8NH01)
T5 sequence (whole entry): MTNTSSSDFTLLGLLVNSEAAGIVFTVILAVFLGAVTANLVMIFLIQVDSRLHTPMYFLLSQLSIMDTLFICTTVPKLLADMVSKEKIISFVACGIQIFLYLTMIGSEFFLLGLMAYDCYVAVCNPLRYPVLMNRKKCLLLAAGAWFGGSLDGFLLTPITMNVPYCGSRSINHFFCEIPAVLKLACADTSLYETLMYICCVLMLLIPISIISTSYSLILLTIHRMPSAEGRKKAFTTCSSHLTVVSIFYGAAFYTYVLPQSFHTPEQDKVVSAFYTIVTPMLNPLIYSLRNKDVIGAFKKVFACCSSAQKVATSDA
In short: as §1

OR2T12 (Homo sapiens) = molecular target: T6, OR2T12 (Homo sapiens) (UniProt Q8NG77)
T6 sequence (whole entry): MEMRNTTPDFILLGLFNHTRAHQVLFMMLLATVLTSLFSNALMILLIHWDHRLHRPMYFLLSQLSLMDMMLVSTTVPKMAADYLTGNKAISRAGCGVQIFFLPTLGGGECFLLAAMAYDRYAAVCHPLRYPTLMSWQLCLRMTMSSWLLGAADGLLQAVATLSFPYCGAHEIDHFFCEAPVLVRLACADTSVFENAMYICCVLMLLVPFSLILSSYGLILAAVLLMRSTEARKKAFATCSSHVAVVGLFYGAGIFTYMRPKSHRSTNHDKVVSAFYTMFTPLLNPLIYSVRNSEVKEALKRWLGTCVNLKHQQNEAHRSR
In short: as §1

OR2T2 (Homo sapiens) = molecular target: T7, OR2T2 (Homo sapiens) (UniProt Q6IF00)
T7 sequence (whole entry): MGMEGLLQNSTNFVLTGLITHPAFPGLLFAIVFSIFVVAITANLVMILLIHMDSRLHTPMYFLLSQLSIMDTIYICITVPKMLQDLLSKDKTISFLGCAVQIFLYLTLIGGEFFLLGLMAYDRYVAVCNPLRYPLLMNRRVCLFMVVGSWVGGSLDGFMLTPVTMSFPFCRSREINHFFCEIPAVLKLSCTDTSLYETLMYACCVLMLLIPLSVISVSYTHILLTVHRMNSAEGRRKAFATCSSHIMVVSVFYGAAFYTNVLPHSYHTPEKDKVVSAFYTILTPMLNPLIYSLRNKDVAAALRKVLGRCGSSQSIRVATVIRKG
In short: as §1

OR2T2 L104F L262Q = tested on: T8, OR2T2 L104F L262Q
T8 sequence (whole entry): T7 sequence (whole entry) with L104F, L262Q
In short: as §1

OR2T2 L104F = tested on: T9, OR2T2 L104F
T9 sequence (whole entry): T7 sequence (whole entry) with L104F
In short: as §1

OR2T2 Q313H = tested on: T10, OR2T2 Q313H
T10 sequence (whole entry): T7 sequence (whole entry) with Q313H
In short: as §1

OR2T27 (Homo sapiens) = molecular target: T11, OR2T27 (Homo sapiens) (UniProt Q8NH04)
T11 sequence (whole entry): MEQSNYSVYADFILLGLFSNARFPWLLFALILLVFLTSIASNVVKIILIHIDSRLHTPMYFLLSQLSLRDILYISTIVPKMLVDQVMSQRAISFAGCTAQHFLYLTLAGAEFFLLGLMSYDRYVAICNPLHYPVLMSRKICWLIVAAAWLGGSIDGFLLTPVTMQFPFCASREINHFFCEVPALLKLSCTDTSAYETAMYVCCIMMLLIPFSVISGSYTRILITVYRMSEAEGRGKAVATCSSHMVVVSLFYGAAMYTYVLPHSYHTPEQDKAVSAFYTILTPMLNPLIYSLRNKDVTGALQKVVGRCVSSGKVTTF
In short: as §1

OR2T29 (Homo sapiens) = molecular target: T12, OR2T29 (Homo sapiens) (UniProt Q8NH02)
T12 sequence (whole entry): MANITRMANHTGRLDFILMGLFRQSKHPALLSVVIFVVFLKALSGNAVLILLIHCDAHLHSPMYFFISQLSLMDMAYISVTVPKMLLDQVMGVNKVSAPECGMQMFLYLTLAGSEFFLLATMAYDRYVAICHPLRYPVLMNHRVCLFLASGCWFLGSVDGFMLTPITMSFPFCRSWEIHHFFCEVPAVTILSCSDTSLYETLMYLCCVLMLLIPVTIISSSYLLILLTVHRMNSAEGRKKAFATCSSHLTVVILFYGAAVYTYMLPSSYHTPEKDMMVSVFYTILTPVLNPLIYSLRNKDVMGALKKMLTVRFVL
In short: as §1

OR2T3 (Homo sapiens) = molecular target: T13, OR2T3 (Homo sapiens) (UniProt Q8NH03)
T13 sequence (whole entry): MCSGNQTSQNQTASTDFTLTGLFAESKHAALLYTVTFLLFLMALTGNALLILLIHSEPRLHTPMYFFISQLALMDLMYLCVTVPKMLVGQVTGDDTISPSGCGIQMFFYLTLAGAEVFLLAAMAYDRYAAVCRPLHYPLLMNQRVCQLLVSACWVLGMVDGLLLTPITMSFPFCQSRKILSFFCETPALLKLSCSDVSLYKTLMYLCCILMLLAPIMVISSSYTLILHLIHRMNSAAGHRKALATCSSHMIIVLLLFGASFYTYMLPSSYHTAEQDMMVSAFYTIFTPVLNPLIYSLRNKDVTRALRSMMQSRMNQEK
In short: as §1

OR2T3 L256F = tested on: T14, OR2T3 L256F
T14 sequence (whole entry): T13 sequence (whole entry) with L256F
In short: as §1

OR2M7 [1] = tested on: OR2M7
In short: as §1
Target sequence in this assay (as listed by the source): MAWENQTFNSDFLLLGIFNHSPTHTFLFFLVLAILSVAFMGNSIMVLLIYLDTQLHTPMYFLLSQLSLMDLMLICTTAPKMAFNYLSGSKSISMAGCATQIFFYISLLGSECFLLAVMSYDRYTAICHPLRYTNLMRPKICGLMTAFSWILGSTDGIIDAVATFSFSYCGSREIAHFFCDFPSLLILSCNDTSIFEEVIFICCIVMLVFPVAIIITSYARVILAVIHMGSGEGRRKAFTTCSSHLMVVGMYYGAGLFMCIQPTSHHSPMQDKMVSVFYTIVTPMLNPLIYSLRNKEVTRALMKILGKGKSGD

OR2M7 [2] = tested on: OR2M7; remark: listed apart in the source
In short: as §1
Target sequence in this assay (as listed by the source): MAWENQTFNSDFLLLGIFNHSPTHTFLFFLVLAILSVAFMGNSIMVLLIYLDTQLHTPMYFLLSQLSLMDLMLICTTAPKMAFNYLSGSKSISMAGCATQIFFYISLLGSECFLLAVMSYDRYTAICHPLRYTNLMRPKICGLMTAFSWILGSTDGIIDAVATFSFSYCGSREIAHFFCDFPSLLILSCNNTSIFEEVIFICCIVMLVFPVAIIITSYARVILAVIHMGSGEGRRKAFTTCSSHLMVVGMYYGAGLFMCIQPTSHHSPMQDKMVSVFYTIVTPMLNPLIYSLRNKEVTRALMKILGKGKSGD

Measured: odorant receptor agonist call

CCCC(S)CCOC(C)=O (stereo not given)
not listed: OR2M7 [1] | OR2M7 [2]
inactive: all other assays above

CCCCCO
inactive: OR2M7 (Homo sapiens)

CC(C)=CCCC(C)=CCO
inactive: OR2M7 [2] | OR2T10 (Homo sapiens)
active: OR2M7 (Homo sapiens) | OR2M7 [1]

CCCCCC(=O)CC
inactive: OR2M7 (Homo sapiens)

CCCCCCC=CCCC=O
not listed: OR2T3 L256F | OR2M7 [1] | OR2M7 [2]
inactive: all other assays above

CCCCC(=O)CC
inactive: OR2M7 (Homo sapiens)

CC1=C(O)C(=O)C(C)O1 (stereo not given)
not listed: OR2M7 [1] | OR2M7 [2]
inactive: all other assays above

CCCCCCC(=O)[O-].[H+]
inactive: OR2M7 (Homo sapiens)

CCCCCC(=O)C(C)C(C)=O (stereo not given)
not listed: OR2T2 L104F L262Q | OR2T2 L104F | OR2T2 Q313H | OR2T3 L256F | OR2M7 [1] | OR2M7 [2]
inactive: all other assays above

CC(=O)C=CC1=C(C)CCCC1(C)C
inactive: OR2T10 (Homo sapiens)

CCCCCC(S)C(C)CO (stereo not given)
not listed: OR2T2 L104F L262Q | OR2T2 L104F | OR2T2 Q313H | OR2T3 L256F | OR2M7 [1] | OR2M7 [2]
inactive: all other assays above

CC(C)(C)C1CCCCC1OCCCCO (stereo not given)
inactive: OR2T10 (Homo sapiens)

CC(CO)CS (stereo not given)
not listed: OR2T2 L104F L262Q | OR2T2 L104F | OR2T2 Q313H | OR2T3 L256F | OR2M7 [1] | OR2M7 [2]
inactive: all other assays above

COc1ccc(C)cc1
inactive: OR2T10 (Homo sapiens)

CCCCC1CCC(=O)O1 (stereo not given)
inactive: OR2T10 (Homo sapiens)

C=CC(C)(O)CCC=C(C)CCC=C(C)C (stereo not given)
inactive: OR2T10 (Homo sapiens)

CCOC(=O)CC1(C)OCCO1
inactive: OR2T10 (Homo sapiens)

CCCC(C)C(=O)OCC (stereo not given)
inactive: OR2T10 (Homo sapiens)

C=CC(C)(CCC=C(C)C)OC(C)=O (stereo not given)
inactive: OR2T10 (Homo sapiens)

CC1=CCC2CC1C2(C)C (stereo not given)
inactive: OR2T10 (Homo sapiens)

CC(C)CCCC(C)(C)O
inactive: OR2T10 (Homo sapiens)

OCc1ccccc1
inactive: OR2T10 (Homo sapiens)

CCCCCCCCC(OC(C)=O)OC(C)=O
inactive: OR2T10 (Homo sapiens)

COC1CC2CC1C1CC(C=O)CC21 (stereo not given)
inactive: OR2T10 (Homo sapiens)

Cc1ccc(C(C)C)cc1O
inactive: OR2T10 (Homo sapiens)

CCCCCC1C(=O)CCC1CC(=O)OC (stereo not given)
inactive: OR2T10 (Homo sapiens)

C=CCOC(=O)COCCC(C)C
inactive: OR2T10 (Homo sapiens)

Cc1occc(=O)c1OC(=O)C(C)C
active: OR2T10 (Homo sapiens)

CC1CCCCCCCCCCCCC(=O)C1 (stereo not given)
not listed: OR2T2 L104F L262Q | OR2T2 L104F | OR2T2 Q313H | OR2T3 L256F | OR2M7 [1] | OR2M7 [2]
inactive: all other assays above

CCC(=O)C=CC1C(C)=CCCC1(C)C (stereo not given)
inactive: OR2T10 (Homo sapiens)

CCC=C(C)C(O)CCCCC (stereo not given)
inactive: OR2T10 (Homo sapiens)

CC(=O)OCc1ccccc1
inactive: OR2M7 (Homo sapiens) | OR2T10 (Homo sapiens)

CC(CC=O)c1ccc(C(C)(C)C)cc1 (stereo not given)
inactive: OR2T10 (Homo sapiens)

CC(C)=CCCC(C)CC=O (stereo not given)
inactive: OR2T10 (Homo sapiens)

CCc1ccc(CC(C)(C)C=O)cc1
inactive: OR2T10 (Homo sapiens)

CC1CC(C)(c2ccccc2)CO1 (stereo not given)
inactive: OR2T10 (Homo sapiens)

CCCCCC1COCCC1OC(C)=O (stereo not given)
inactive: OR2T10 (Homo sapiens)
